According to ChEMBL document CHEMBL4020787, “Lodopyridones B and C from a marine sediment-derived bacterium Saccharomonospora sp” (Bioorg Med Chem Lett, 2017):
Activity calls are given as the source filed them. The rule behind the calls is not given here.

What was measured:
[1] = biological target: Beta-secretase 1 (Homo sapiens) (UniProt P56817); assay: Inhibition of BACE1 (unknown origin) at 100 uM using Rh-EVNLDAEFK-Quencher as substrate after 60 mins by fluorescence spectroscopy relative to control
How it was run: (§1)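 Enzyme tested across a concentration series, with isoliquiritigenin as the reference drug. Activity is reported as percent inhibition.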

[2] = biological target: Beta-secretase 1 (Homo sapiens) (UniProt P56817); assay: Inhibition of BACE1 (unknown origin) at <100 nM using Rh-EVNLDAEFK-Quencher as substrate after 60 mins by fluorescence spectroscopy; how it was run: as §1
[3] = biological target: Beta-secretase 1 (Homo sapiens) (UniProt P56817); assay: Inhibition of BACE1 (unknown origin) at 1 to 100 uM using Rh-EVNLDAEFK-Quencher as substrate after 60 mins by fluorescence spectroscopy; how it was run: as §1
[4] = biological target: Beta-secretase 1 (Homo sapiens) (UniProt P56817); assay: Inhibition of BACE1 in human SH-SY5Y cells assessed as decrease in amyloid beta (1 to 40) production at 1000 uM after 24 hrs by ELISA relative to control; type: cell-based
How it was run: (§2)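 SH-SY5Y cells were exposed to the compound, and released Aβ40 and Aβ42 were quantified separately as percent of untreated control. Isoliquiritigenin was run in parallel as the reference drug.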

[5] = biological target: Beta-secretase 1 (Homo sapiens) (UniProt P56817); assay: Inhibition of BACE1 in human SH-SY5Y cells assessed as decrease in amyloid beta (1 to 42) production at 1000 uM after 24 hrs by ELISA relative to control; type: cell-based; how it was run: as §2
[6] = biological target: Beta-secretase 1 (Homo sapiens) (UniProt P56817); assay: Inhibition of BACE1 in human SH-SY5Y cells assessed as decrease in amyloid beta (1 to 40) production after 24 hrs by ELISA relative to control; type: cell-based; how it was run: as §2
[7] = biological target: Beta-secretase 1 (Homo sapiens) (UniProt P56817); assay: Inhibition of BACE1 in human SH-SY5Y cells assessed as decrease in amyloid beta (1 to 42) production after 24 hrs by ELISA relative to control; type: cell-based; how it was run: as §2

Sequence of Beta-secretase 1 (Homo sapiens) (P56817 whole entry): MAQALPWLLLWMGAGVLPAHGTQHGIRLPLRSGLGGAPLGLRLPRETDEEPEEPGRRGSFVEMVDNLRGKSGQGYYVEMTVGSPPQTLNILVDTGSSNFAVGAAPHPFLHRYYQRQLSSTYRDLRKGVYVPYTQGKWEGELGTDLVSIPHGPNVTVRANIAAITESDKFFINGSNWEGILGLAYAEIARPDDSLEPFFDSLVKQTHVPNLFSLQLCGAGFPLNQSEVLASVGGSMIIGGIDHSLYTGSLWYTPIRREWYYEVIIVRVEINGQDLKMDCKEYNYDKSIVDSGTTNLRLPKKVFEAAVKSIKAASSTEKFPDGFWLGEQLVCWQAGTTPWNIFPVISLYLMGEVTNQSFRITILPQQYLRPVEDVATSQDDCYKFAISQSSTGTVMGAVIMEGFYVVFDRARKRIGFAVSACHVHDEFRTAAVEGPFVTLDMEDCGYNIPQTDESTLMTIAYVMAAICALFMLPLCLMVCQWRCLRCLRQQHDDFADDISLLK

Row | inhibition [1] | inhibition [2] | inhibition [3] | inhibition [4] | inhibition [5] | inhibition [6] | inhibition [7] | Compound
1 | 42% | inactive | Dose-dependent effect |  |  |  |  | COc1c(-c2csc(-c3ccc4cc(Cl)ccc4n3)n2)n(C)c(C(=O)NCCO)c(SC)c1=O
2 | 60% | inactive | Dose-dependent effect | 41% | 49% | Dose-dependent effect | Dose-dependent effect | COc1c(-c2csc(-c3ccc4cc(Cl)ccc4n3)n2)n(C)c(C(=O)NCCOC(C)=O)c(SC)c1=O
3 | 51% | inactive | Dose-dependent effect |  |  |  |  | COc1c(-c2csc(-c3ccc4cc(Cl)ccc4n3)n2)n(C)c(C(=O)NCCO)c([S+](C)[O-])c1=O (stereo not drawn)
